For three compounds, inhibition and Activity results are on record in ChEMBL document CHEMBL5705897, “Characterization of WZ4003 and HTH-01-015 as selective inhibitors of the LKB1-tumour-suppressor-activated NUAK kinases” (Biochem J, 2014).

SMILES strings stand for the structures. Activity calls are given as the source filed them. The rule behind the calls is not given here.

For assay [1], the target named is NUAK family SNF1-like kinase 2 (Homo sapiens) (UniProt Q9H093). In words: Inhibition of GST-tagged NUAK2 (unknown origin) expressed in HEK293 cells using ALNRTSSDSALHRRR as substrate incubated for 30 mins in presence of [gamma-32P]-ATP by Cerenkov counting method. It is filed as cell-based. A digest of the protocol:
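GST–NUAK2 purified on glutathione–Sepharose from HEK-293 cells 36–48 h after transient transfection; 100 ng enzyme in 50 mM Tris/HCl pH 7.5, 0.1 mM EGTA, 10 mM magnesium acetate, 200 μM Sakamototide, 0.1 mM [γ-32P]ATP, inhibitor in DMSO; 30 min at 30 °C, stopped with 25 mM EDTA, spotted on P81, Cerenkov counted; triplicate; IC50 by non-linear regression versus DMSO control.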

The target of assay [2] is T1, Aurora kinase A (Homo sapiens) (UniProt O14965).
T1 sequence (whole entry): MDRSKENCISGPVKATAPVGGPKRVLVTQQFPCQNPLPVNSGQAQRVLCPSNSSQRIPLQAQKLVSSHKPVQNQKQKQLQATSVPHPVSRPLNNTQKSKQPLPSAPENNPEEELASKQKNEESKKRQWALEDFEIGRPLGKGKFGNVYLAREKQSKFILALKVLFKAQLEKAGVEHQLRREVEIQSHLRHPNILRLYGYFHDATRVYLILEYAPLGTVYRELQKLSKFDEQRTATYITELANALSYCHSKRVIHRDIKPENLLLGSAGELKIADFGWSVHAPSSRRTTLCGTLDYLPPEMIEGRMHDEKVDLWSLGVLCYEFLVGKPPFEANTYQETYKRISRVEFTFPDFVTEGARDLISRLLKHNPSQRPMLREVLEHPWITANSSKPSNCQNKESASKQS
In words: Inhibition of recombinant human N-terminal Hi6-tagged Aurora A (2 to 403 residues) expressed in Escherichia coli 1 uM using LRRLSLGLRRLSLGLRRLSLGLRRLSLG as substrate incubated for 30 mins in presence of [gamma-33P]ATP by filter binding method. Summed up:
(§1)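 Screened at the International Centre for Protein Kinase Profiling against a 140-kinase panel, with inhibitor at 0.1 or 1 μM; activity expressed as percentage of DMSO control reactions, mean of triplicate reactions.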

For assay [3], the target named is Aurora kinase B (Homo sapiens) (UniProt Q96GD4). In words: Inhibition of recombinant human N-terminal His6-tagged Aurora B (1 to 344 residues) expressed in Escherichia coli at 1 uM using LRRLSLGLRRLSLGLRRLSLGLRRLSLG as substrate incubated for 30 mins in presence of [gamma-33P]ATP by filter binding method. Summed up: as §1
Sequence of Aurora kinase B (Homo sapiens) (Q96GD4 whole entry, the tested form may be a part): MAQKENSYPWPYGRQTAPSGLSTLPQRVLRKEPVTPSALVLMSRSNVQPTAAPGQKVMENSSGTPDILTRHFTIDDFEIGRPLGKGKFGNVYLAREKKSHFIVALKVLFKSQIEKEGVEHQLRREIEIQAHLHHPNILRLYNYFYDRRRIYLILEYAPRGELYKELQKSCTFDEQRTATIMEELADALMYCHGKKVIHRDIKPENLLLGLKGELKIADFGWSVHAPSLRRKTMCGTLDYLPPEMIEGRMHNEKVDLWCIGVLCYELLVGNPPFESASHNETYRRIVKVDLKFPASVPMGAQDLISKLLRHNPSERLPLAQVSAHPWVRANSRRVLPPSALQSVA
Assay [4] addresses Tyrosine-protein kinase ABL1 (Homo sapiens) (UniProt P00519). The assay is described as follows: Inhibition of recombinant human N-terminal GST-tagged ABL (118 to 535 residues) expressed in Escherichia coli co-expressed with His-tagged YopH at 1 uM using EAIYAAPFAKKK as substrate incubated for 30 mins in presence of [gamma-33P]ATP by filter binding method. Summed up:
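Run within a 140-kinase specificity panel at the International Centre for Protein Kinase Profiling. Compounds were dissolved in DMSO and tested in vitro at 0.1 or 1 μM. Activity is expressed as percentage of kinase activity in DMSO control reactions, as the mean ± S.D. of triplicate reactions.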

Assay [5] has as its target Tyrosine-protein kinase JAK2 (Homo sapiens) (UniProt O60674). In words: Inhibition of JAK2 (unknown origin) activity at 1 uM relative to control. A digest of the protocol:
as §1

For assay [6], the target named is Serine/threonine-protein kinase MARK1 (Homo sapiens) (UniProt Q9P0L2). In words: Inhibition of recombinant human N-terminal His6-tagged MARK1 (2 to 795 residues) expressed in baculovirus infected Sf21 cells at 1 uM using KKKVSRSGLYRSPSMPENLNRPR as substrate incubated for 30 mins in presence of [gamma-33P]ATP by filter binding method. A digest of the protocol: as §1

Assay [7] concerns the target MAP/microtubule affinity-regulating kinase 3 (Homo sapiens) (UniProt P27448). The assay is described as follows: Inhibition of recombinant human N-terminal His6-tagged MARK3 (2 to 729 residues) expressed in baculovirus infected Sf21 cells at 1 uM using CHKtide as substrate incubated for 30 mins in presence of [gamma-33P]ATP by filter binding method. Summed up: as §1

Assay [8] addresses Serine/threonine-protein kinase BRSK1 (Homo sapiens) (UniProt Q8TDC3). The assay is described as follows: Inhibition of recombinant human N-terminal His6-tagged BRSK1 (2 to 778 residues) expressed in baculovirus infected Sf21 cells at 1 uM using KKLNRTLSFAEPG as substrate incubated for 30 mins in presence of [gamma-33P]ATP by filter binding method. Summed up:
as §1

In assay [9] the target is AMPK alpha1/beta2/gamma1 (Homo sapiens) (UniProt O43741+P54619+Q13131). The assay is described as follows: Inhibition of recombinant N-terminal His6-tagged human AMPKalpha1 (11 to 559 residues)/AMPKbeta2 (1 to 272 residues)/AMPKgamma1 (1 to 331 residues) expressed in baculovirus infected Sf21 cells at 1 uM using SAMS as substrate incubated for 30 mins in presence of [gamma-33P]ATP by filter binding method. Summed up:
as §1

Assay [10] addresses T2, NUAK family SNF1-like kinase 1 (Homo sapiens) (UniProt O60285).
T2 sequence (whole entry): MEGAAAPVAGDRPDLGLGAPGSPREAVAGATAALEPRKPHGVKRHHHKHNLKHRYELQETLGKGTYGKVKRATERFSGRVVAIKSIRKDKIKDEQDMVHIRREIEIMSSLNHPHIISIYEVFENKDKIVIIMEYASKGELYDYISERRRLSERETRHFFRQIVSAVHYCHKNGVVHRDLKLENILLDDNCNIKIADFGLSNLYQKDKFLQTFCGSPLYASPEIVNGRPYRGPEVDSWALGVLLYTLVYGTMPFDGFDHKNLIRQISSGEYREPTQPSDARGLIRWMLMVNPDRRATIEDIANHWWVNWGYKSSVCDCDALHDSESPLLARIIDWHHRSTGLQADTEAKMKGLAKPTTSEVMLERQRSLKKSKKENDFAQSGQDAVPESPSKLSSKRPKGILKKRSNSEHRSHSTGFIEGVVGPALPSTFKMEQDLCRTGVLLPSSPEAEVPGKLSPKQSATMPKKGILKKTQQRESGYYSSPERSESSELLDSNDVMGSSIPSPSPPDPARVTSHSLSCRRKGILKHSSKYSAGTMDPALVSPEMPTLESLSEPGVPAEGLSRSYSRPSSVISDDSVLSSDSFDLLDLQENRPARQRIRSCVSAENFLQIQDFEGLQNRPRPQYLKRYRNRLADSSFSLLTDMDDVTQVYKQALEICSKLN
The assay is described as follows: Inhibition of NUAK1 in HEK293 cells assessed as reduction in MYPT1 phosphorylation at Ser445 residue at 0.1 to 10 uM incubated for 16 hrs by immunoblot analysis. To be noted: dose 0.1-10 µM. It is filed as cell-based. Summed up: (§2)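 HEK-293 cells exposed to inhibitor or DMSO for 16 h; medium replaced by EDTA-PBS dissociation buffer with the same inhibitor concentration to induce detachment (gentle tapping, 70 g, 3 min); cells lysed at once; MYPT1 immunoprecipitated from 0.5 mg lysate, blotted for p-Ser445 and total MYPT1; repeated three times.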
Background: Immunoblotting shows a protein as a band on a membrane.

Assay [11] has as its target High affinity nerve growth factor receptor (Homo sapiens) (UniProt P04629). The assay is described as follows: Inhibition of recombinant human N-terminal His6-tagged TrkA (441 to 760 residues) expressed in baculovirus infected Sf21 cells assessed as remaining activity at 1 uM using Poly(Glu,Tyr) as substrate incubated for 30 mins in presence of [gamma-33P]ATP by filter binding method relative to control. Summed up: as §1

The target in assay [12] is T2, NUAK family SNF1-like kinase 1 (Homo sapiens). The assay is described as follows: Inhibition of NUAK1 in HEK293 cells assessed as reduction in MYPT1 phosphorylation at Ser445 residue at 10 uM incubated for 16 hrs by immunoblot analysis. It is filed as cell-based. A digest of the protocol: as §2
The target is the same in assay [13]. The assay is described as follows: Inhibition of NUAK1 (unknown origin) expressed in HEK293 cells assessed as reduction in MYPT1 phosphorylation at Ser445 residue at 30 uM incubated for 16 hrs by immunoblot analysis. It is filed as cell-based. Summed up: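 HEK-293 Flp/In T-Rex cells stably expressing HA–NUAK1 or HA–NUAK1[A195T] (doxycycline 0.1 μg/ml, 16–24 h to induce) treated with inhibitor 16 h, then detached in EDTA-PBS dissociation buffer containing the same inhibitor concentration, tapped and spun 70 g 3 min; lysed, endogenous MYPT1 immunoprecipitated from 0.5 mg lysate and immunoblotted for p-Ser445 and total MYPT1; three separate experiments.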

Assay [14] concerns MEF. In words: Inhibition of cell migration in NUAK1+/+ MEF cells at 10 uM pre incubated for 1 hr followed by overnight incubation and measured after 15 to 20 hrs by microscopic based wound healing assay. It is filed as functional. The note with it: Mus musculus. A digest of the protocol:
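Wound healing: equal MEF numbers loaded into both chambers of inserts with a 500 μm gap, inhibitor (10 μM) added 1 h before; after overnight at 37 °C, 5% CO2 insert removed and gap closure filmed by time-lapse microscopy every 2 min over 15–20 h; triplicate.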

Assay [15] deals with U2OS. In words: Antiproliferative activity against human U2OS cells assessed as reduction in cell viability at 10 uM after 5 days by CellTiter 96 non-radioactive cell proliferation assay. It is filed as functional, cell-based. The note with it: time 5.0 day. Summed up: (§3)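 Colorimetric CellTiter 96 AQueous proliferation assay in 96-well format; 2000 cells/well seeded for U2OS, 3000 cells/well for MEFs; grown 5 days with or without 10 μM inhibitor; run in triplicate. Inhibitors dissolved in DMSO, final DMSO in medium ≤1%. MEFs cultured in DMEM/10% FBS, glutamine, non-essential amino acids, sodium pyruvate.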

In assay [16] the target is T2, NUAK family SNF1-like kinase 1 (Homo sapiens). In words: Inhibition of NUAK1 in human U2OS cells assessed as reduction in MYPT1 phosphorylation at Ser445 residues at 10 uM after 16 hrs by immunoblot analysis. Type of assay: cell-based. Summed up:
(§4)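 U2OS cells or NUAK1+/+ MEFs treated with or without 10 μM inhibitor for 16 h, then 20 min in EDTA-PBS dissociation buffer with 10 μM inhibitor or DMSO; detached by tapping and 70 g 3 min spin, lysed immediately and immunoblotted for MYPT1 p-Ser445; three separate experiments.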

In assay [17] the test system is MEF. The assay is described as follows: Antiproliferative activity against NUAK1+/+ MEF cells assessed as reduction in cell viability at 10 uM after 5 days by CellTiter 96 non-radioactive cell proliferation assay. It is filed as functional, cell-based. To be noted: Mus musculus, time 5.0 day. A digest of the protocol: as §3
Assay [18] deals with MEF. In words: Inhibition of NUAK1 in NUAK1+/+ MEF cells assessed as reduction in MYPT1 phosphorylation at Ser445 residues at 10 uM after 16 hrs by immunoblot analysis. Type of assay: cell-based. The note with it: Mus musculus. A digest of the protocol:
as §4

Assay [19] has as its system U2OS. The assay is described as follows: Inhibition of cell invasion in human U2OS cells at 10 uM incubated for 16 hrs by matrigel based transwell assay. It is filed as functional. Summed up: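 Growth-factor-reduced Matrigel Transwell invasion: U2OS cells serum-deprived 2 h, detached, 2.5×10^5 cells in DMEM/1% BSA added to upper chambers in triplicate, DMEM/10% FBS as chemoattractant below; 16 h at 37 °C, 5% CO2 with or without 10 μM inhibitor in both compartments; cells on lower filter face fixed, stained, imaged ×10 and counted; mean ± S.D.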

Sequence of Tyrosine-protein kinase JAK2 (Homo sapiens) (O60674 whole entry): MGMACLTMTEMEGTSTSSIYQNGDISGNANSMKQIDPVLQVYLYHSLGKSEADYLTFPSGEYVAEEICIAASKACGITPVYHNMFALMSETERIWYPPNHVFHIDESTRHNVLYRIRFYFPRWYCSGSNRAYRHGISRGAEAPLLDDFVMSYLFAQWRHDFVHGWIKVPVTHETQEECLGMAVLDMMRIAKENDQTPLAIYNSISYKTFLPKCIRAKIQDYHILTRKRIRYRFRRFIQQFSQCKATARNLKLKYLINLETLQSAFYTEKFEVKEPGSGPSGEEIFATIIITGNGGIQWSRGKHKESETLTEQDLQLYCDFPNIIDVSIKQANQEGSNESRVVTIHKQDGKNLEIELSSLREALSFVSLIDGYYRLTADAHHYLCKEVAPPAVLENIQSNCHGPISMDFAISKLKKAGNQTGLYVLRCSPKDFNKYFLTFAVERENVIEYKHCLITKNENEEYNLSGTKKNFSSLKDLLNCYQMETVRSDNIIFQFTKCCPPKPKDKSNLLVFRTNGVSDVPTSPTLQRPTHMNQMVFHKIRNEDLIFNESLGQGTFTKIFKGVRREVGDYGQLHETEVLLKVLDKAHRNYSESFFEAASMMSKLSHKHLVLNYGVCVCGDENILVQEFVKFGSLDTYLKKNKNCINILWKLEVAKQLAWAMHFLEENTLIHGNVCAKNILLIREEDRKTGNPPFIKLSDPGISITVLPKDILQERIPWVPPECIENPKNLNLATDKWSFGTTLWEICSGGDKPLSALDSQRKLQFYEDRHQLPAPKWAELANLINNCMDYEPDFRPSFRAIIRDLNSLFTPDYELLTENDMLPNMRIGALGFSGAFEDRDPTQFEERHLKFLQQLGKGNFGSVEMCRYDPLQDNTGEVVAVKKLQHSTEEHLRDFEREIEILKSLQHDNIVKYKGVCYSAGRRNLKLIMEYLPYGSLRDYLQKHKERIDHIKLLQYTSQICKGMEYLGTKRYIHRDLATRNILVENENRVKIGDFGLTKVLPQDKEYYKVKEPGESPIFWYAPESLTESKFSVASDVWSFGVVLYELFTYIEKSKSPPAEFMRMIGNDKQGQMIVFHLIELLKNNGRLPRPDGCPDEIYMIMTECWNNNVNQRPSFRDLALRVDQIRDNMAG
Sequence of NUAK family SNF1-like kinase 2 (Homo sapiens) (Q9H093 whole entry): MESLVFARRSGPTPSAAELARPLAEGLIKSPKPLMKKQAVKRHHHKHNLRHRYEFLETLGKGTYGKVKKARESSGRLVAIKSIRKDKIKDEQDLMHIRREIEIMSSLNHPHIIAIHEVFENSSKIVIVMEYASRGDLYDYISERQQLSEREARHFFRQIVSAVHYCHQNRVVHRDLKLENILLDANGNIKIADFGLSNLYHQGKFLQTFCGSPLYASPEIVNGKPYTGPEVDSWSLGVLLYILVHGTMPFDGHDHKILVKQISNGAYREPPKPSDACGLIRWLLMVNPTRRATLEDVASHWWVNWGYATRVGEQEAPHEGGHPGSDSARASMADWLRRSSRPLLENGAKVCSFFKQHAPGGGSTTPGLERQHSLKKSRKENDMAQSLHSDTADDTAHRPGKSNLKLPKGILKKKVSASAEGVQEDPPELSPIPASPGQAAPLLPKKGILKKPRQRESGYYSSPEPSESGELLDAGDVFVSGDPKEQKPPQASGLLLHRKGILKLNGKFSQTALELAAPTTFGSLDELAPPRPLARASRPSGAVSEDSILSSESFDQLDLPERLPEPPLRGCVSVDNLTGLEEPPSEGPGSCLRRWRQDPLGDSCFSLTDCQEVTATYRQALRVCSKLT
Sequence of Tyrosine-protein kinase ABL1 (Homo sapiens) (P00519 whole entry, the tested form may be a part): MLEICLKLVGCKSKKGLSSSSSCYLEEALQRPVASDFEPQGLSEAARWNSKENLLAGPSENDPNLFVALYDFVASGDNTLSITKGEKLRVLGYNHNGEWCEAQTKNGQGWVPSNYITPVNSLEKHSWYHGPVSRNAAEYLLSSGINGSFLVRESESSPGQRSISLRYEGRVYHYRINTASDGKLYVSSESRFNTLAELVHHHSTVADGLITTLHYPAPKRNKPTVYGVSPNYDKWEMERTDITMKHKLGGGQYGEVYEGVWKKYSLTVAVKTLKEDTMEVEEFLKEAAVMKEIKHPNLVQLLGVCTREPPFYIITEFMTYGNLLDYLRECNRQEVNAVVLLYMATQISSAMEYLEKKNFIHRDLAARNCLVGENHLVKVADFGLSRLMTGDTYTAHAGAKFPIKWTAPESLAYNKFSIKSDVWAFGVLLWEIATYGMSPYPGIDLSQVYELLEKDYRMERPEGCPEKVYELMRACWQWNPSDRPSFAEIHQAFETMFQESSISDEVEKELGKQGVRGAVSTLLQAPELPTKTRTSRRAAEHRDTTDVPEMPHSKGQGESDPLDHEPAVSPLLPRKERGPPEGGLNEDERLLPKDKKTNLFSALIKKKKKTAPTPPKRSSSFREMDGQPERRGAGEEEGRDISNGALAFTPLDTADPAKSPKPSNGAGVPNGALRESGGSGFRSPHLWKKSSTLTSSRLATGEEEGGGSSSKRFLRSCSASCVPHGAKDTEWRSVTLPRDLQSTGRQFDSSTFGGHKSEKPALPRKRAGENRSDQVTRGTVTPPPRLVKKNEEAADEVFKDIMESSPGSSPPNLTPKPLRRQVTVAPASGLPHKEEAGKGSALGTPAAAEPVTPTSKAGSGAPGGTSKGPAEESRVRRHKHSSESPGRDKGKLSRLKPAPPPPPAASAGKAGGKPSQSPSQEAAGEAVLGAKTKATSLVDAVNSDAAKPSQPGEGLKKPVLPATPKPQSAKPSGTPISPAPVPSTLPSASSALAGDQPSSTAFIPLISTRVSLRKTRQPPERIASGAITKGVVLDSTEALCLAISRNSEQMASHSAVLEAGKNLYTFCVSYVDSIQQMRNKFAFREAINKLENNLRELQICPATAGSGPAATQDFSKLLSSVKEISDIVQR
Sequence of High affinity nerve growth factor receptor (Homo sapiens) (P04629 33-796 limits assumed): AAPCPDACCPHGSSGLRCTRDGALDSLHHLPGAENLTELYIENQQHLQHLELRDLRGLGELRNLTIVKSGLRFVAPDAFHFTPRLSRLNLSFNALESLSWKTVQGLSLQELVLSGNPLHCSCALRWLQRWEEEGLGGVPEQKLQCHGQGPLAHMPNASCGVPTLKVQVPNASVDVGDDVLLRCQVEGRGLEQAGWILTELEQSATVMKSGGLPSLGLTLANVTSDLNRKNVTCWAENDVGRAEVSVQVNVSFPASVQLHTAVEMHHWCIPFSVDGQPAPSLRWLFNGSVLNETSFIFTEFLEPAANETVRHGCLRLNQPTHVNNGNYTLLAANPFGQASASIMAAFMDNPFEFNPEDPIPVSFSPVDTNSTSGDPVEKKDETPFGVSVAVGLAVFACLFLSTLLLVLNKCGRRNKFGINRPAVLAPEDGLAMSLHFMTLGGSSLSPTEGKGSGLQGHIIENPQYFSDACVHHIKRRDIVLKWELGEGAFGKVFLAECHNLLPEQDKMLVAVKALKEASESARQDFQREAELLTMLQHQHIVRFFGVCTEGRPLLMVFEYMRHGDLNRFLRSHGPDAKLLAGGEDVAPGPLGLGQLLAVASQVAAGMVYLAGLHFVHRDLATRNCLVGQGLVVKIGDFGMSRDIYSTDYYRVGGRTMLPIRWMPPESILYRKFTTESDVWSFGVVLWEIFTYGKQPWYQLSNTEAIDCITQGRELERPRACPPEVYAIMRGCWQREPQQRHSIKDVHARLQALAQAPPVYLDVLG
Sequence of Serine/threonine-protein kinase BRSK1 (Homo sapiens) (Q8TDC3 whole entry, the tested form may be a part): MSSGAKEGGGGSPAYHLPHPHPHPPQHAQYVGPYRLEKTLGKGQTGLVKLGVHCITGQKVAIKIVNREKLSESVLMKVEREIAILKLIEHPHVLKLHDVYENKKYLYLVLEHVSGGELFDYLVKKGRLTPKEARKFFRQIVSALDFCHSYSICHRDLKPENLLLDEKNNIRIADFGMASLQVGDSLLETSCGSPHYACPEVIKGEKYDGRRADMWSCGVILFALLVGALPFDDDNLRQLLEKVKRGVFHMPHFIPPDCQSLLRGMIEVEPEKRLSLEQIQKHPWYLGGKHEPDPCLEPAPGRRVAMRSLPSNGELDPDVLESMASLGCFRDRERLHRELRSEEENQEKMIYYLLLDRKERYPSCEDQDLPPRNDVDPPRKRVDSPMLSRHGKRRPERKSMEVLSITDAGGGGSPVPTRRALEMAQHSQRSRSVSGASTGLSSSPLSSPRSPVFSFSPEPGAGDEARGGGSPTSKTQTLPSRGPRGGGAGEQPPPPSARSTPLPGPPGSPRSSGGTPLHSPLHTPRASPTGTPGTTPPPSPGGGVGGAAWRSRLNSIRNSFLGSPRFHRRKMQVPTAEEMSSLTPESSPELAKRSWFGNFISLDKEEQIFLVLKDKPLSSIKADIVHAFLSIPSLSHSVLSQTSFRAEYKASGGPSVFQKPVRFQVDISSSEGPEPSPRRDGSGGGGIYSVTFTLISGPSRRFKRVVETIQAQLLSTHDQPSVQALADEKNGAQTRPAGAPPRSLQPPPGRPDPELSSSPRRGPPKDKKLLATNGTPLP

As for `CN1C(=O)c2ccccc2N(C)c2nc(Nc3cnn(C4CCNCC4)c3)ncc21`, the inhibition entry in assay [1] was “inactive”. For the same compound, the inhibition result in assay [2], in assay [3], in assay [4], in assay [5], in assay [6] and in [7] was “Active” each time. Further, the inhibition result in assay [8], in assay [9] and in assay [10] was “Active” in each case.

Take `Cc1nc(Nc2cnn(C3CCNCC3)c2)nc2c1N(C)C(=O)c1cc3ccccc3cc1N2C`: the Activity in assay [11] came to 82%. The inhibition entry in assay [12], in assay [13], in assay [14], in [15], in [16] and in assay [17] was “Active” each time. Also, the inhibition result in assay [18] and in assay [19] was “Active” each time.

With `CN1C(=O)c2cc3ccccc3cc2N(C)c2nc(Nc3cnn(C4CCNCC4)c3)ncc21`, the inhibition result in [1] was “inactive”. In addition, the inhibition entry in [2], in assay [3], in assay [4], in assay [5] and in assay [10] was “Active” each time.
